Laboratory results from publication PMC10210236 (ACS Omega, 2023).
“Also recorded” adds a separate entry of the source.

Key:
[1] = tested on: 2008 cells; assay: Flow cytometric analysis of cell cycle; format: cell-based, human; details: 48 h, concentration approx. IC50
[2] = tested on: Sk-Mel28 cells; assay: Flow cytometric analysis of cell cycle; format: cell-based, human; details: 48 h, concentration approx. IC50
[3] = Dissolution / intrinsic dissolution rate of pellets in pH 1.2; format: physicochemical; details: neat drug; for pure drug dissolution value: gastric pH 1.2 (0.1 N HCl)
Method in brief: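 Run in 0.1 N HCl, pH 1.2, simulating gastric conditions, in a 500 mL medium over 3 h with sampling from 15 to 180 min. Read-outs were cumulative amount dissolved and intrinsic dissolution rate, quantified separately for each drug component from the salt. Salt batch was scaled up by ethanol drop grinding, with phase purity checked by PXRD profile fitting. Leftover solids were characterized afterwards.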

[4] = tested on: C13* cells; assay: Flow cytometric analysis of cell cycle; format: cell-based, human; details: 48 h, concentration approx. IC50
[5] = tested on: 2008, C13*, and Sk-Mel28 cell lines; assay: Flow cytometric analysis of cell cycle, statement for all three lines; format: cell-based, human; details: 48 h, versus untreated
[6] = Equilibrium solubility / slurry experiment at pH 1.2, phase of residue; format: physicochemical; details: pH 1.2 (0.1 N HCl)
Method in brief: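 Equilibrium slurry of salt or free base in 0.1 N HCl, pH 1.2. Undissolved residue was characterized by DSC, TGA, PXRD profile fitting against the single-crystal structure, FESEM morphology, and FESEM-EDX chloride content to detect phase conversion, such as hydrochloride formation.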

[7] = tested on: BRAF^V600E melanoma cells Sk-Mel28; assay: Cytotoxicity screening; format: cell-based; details: Homo sapiens, SK-MEL-28
Method in brief: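 Sk-Mel28 (human BRAF V600E melanoma) cells treated with test compound across a dose–response range. Survival percentage relative to control was read, and IC50 was taken from the curve. Two separate experiments were each run in duplicate, reported as mean ± SEM.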

[8] = cited from earlier work
[9] = tested on: ovarian cancer cell lines (A2780, 2008, A2780/CP, C13*); assay: Cytotoxicity screening, ovarian lines taken together; format: cell-based; details: Homo sapiens, read-out: IC50 range in ovarian cancer cell lines

| Compound | cells in G0G1 phase [1] [%] | cells in G2/M phase [1] [%] | cells in S phase [1] [%] | hypodiploid cells [1] [%] | cells in G0G1 phase [2] [%] | cells in G2/M phase [2] [%] | cells in S phase [2] [%] | hypodiploid cells (sub-G1) [2] [%] | pure drug dissolution value [3] [mg cm^–2 min^–1] | cells in G0G1 phase [4] [%] | cells in G2/M phase [4] [%] | cells in S phase [4] [%] | hypodiploid cells (sub-G1) [4] [%] | solubility of the phase formed at pH 1.2 (in words) [6] | also measured |
| --- | --- | --- | --- | --- | --- | --- | --- | --- | --- | --- | --- | --- | --- | --- | --- |
| CC(C)(C)c1nc(-c2cccc(NS(=O)(=O)c3c(F)cccc3F)c2F)c(-c2ccnc(N)n2)s1 [DBF, dabrafenib] | 63.91 | 10.76 | 3.53 | 19.32 | 65.11 | 4.53 | 3.95 | 23.46 | 80 | 68.48 | 5.28 | 4.60 | 19.32 | – | cumulative drug dissolved, saturation value ([3]; pH 1.2, 500 mL): 12.18 mg/L; fold increase of hypodiploid cells [5]: ~4 fold |
| CC(C)(C)c1nc(-c2cccc(NS(=O)(=O)c3c(F)cccc3F)c2F)c(-c2ccnc(N)n2)s1.O [DBF·MH] | – | – | – | – | – | – | – | – | – | – | – | – | – | comparatively less soluble; also recorded: very poor | – |
| Cc1[nH]c2ccccc2c1CCNCc1ccc(/C=C/C(=O)NO)cc1 [PAN, panobinostat] | 37.98 | 9.99 | 6.78 | 42.32 | 42.53 | 18.73 | 5.17 | 30.07 | 10 | 47.46 | 10.27 | 6.85 | 30.15 | – | IC50 [7]: 45.3 ± 12 nM; pKa (indole NH) [8]: 8.4; IC50 [9]: 4 to 9 nM; cumulative drug dissolved at 15 min ([3]; pH 1.2, 500 mL, 15 min): 4.60 mg/L; cumulative drug dissolved at 180 min ([3]; pH 1.2, 500 mL, 180 min): 20.81 mg/L |
| Cc1[nH]c2ccccc2c1CCNCc1ccc(/C=C/C(=O)NO)cc1.Cl [PAN·HCl] | – | – | – | – | – | – | – | – | – | – | – | – | – | high solubility | – |
